Measured values reported in ChEMBL document CHEMBL4480369, “Discovery of 3-hydroxy-3-pyrrolin-2-one-based mPGES-1 inhibitors using a multi-step virtual screening protocol” (Medchemcomm, 2018).

Experiments:
[1] = biological target: T1, Prostaglandin E synthase (Homo sapiens) (UniProt O14684); test: Inhibition of mPGES1 in IL1beta-stimulated human A549 cell microsomes assessed as residual activity at 10 uM using PGH2 as substrate preincubated for 15 mins followed by substrate addition and measured after 1 min by RP-HPLC analysis relative to control
T1 sequence (whole entry): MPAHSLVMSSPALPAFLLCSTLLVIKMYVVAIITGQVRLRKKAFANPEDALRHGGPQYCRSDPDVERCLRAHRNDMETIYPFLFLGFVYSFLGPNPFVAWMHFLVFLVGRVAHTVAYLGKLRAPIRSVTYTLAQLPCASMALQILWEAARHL
Summary of the method: (§1)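 mPGES-1 source was microsomes from A549 cells treated 48 h with IL-1β (1 ng ml–1), obtained by sonication and differential centrifugation (10 000×g, then 174 000×g, 4 °C). Microsomes diluted in 0.1 M potassium phosphate pH 7.4 with 2.5 mM glutathione. Compound or DMSO vehicle added for 15 min at 4 °C; 20 μM PGH2 then reacted 1 min at 4 °C. Stopped with FeCl2/citric acid containing 11β-PGE2; PGE2 measured by SPE and RP-HPLC.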

[2] = biological target: T2, Polyunsaturated fatty acid 5-lipoxygenase (Homo sapiens) (UniProt P09917); test: Inhibition of 5-LO in human neutrophils assessed as residual activity at 10 uM using arachidonic acid as substrate preincubated for 10 mins followed by substrate addition and measured after 10 mins by RP-HPLC analysis
T2 sequence (whole entry): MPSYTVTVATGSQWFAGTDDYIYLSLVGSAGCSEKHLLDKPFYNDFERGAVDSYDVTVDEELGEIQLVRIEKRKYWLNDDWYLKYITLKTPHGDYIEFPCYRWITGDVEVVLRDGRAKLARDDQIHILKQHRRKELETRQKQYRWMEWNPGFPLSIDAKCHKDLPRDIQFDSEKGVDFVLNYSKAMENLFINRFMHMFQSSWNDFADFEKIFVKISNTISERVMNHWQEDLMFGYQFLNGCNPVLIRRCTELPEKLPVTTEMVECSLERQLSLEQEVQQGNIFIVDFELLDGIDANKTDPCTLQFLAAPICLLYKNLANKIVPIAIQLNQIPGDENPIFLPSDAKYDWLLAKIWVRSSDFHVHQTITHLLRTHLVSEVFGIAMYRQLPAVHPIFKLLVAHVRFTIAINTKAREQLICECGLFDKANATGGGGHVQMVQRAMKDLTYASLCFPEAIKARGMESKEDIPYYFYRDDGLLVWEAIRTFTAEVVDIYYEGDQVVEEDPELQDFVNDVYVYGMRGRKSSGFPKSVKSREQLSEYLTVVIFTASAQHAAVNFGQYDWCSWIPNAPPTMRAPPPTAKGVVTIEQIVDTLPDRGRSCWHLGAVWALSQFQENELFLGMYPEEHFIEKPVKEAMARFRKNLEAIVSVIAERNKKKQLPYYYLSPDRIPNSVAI
Summary of the method: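 Freshly isolated human peripheral-blood neutrophils at 5 × 10^6 cells per ml in PBS pH 7.4 with 1 mM CaCl2 and 1 mg mL–1 glucose. Cells pre-treated 10 min with compound in DMSO (final 0.1%). Stimulated with 2.5 μM Ca2+ ionophore A23187 plus 20 μM arachidonic acid for 10 min at 37 °C, then stopped on ice with methanol. After C18 solid-phase extraction, LTB4 all-trans isomers and 5-H(P)ETE quantified by RP-HPLC against PGB1 internal standard.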

[3] = biological target: T3, Prostaglandin E synthase (Homo sapiens, UniProt O14684); test: Inhibition of mPGES1 in IL1beta-stimulated human A549 cell microsomes using PGH2 as substrate preincubated for 15 mins followed by substrate addition and measured after 1 min by RP-HPLC analysis; summary of the method: as §1
T3 sequence (O14684 whole entry): T1 sequence (whole entry)

Row | SMILES | Activity [1] [%] | Activity [2] [%] | IC50 [3] [nM]
1 | COc1ccc(C(=O)N/C(=C\c2ccc(-c3cccc(C(F)(F)F)c3)o2)C(=O)NC(C)(C)C)cc1 | 88.6 |  | 
2 | COc1ccc(C(=O)N/C(=C\c2ccc(-c3ccccc3Cl)o2)C(=O)NCCCO)cc1 | 72.1 |  | 
3 | CC(=O)N[C@H]1[C@H](Oc2ccc(Nc3nc(-c4ccc(Cl)cc4)nc4ccccc34)cc2)O[C@H](CO)[C@@H](O)[C@H]1O | 80.1 |  | 
4 | Cc1sc2ncn(CC(=O)Nc3ccc(Oc4ccccc4)cc3)c(=O)c2c1-c1ccccc1 | 82.6 |  | 
5 | CCOC(=O)C1CCCN(c2nc3c(C)cccn3c(=O)c2/C=C(\C#N)C(=O)NCc2ccccc2)C1 (configuration not stated) | 86.8 |  | 
6 | CCOc1ccc(C2C(C(=O)c3cc4ccccc4o3)=C(O)C(=O)N2c2nnc(SCc3ccc(Cl)cc3)s2)cc1OC (configuration not stated) | 30.5 | 92.5 | 3700
7 | O=C(C1=C(O)C(=O)N(c2ncc(S(=O)(=O)c3ccc([N+](=O)[O-])cc3)s2)C1c1cccc(Cl)c1)c1ccc(Cl)cc1 (configuration not stated) | 25 | 56.6 | 1900
8 | CCOc1ccc(N2CC(c3nc4ccccc4n3CCOc3ccc(Cl)cc3)CC2=O)cc1 (configuration not stated) | 65.3 |  | 
